Reference: ChEMBL document CHEMBL2021801, “Thienopyridine ureas as dual inhibitors of the VEGF and Aurora kinase families” (Bioorg Med Chem Lett, 2012)
The source made the active and inactive calls. The calls are words filed in the database; no cut-off is given here.

Experiments:
[1] = test system: Mus musculus; assay: In vivo inhibition of KDR in po dosed mouse assessed as estradiol-induced uterine edema; type: functional
[2] = target: T1, Aurora kinase B (Homo sapiens, UniProt Q96GD4); settings: NCI-H1229
T1 sequence (Q96GD4 whole entry): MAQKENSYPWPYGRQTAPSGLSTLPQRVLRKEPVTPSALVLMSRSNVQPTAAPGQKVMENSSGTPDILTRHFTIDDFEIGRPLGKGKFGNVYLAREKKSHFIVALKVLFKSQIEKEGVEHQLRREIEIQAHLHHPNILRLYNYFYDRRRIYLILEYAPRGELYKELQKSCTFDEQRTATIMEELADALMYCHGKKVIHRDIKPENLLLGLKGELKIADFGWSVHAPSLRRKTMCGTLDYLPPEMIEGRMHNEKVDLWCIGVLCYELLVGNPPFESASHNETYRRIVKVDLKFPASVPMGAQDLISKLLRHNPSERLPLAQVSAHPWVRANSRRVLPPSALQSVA

[3] = Clearance in CD1 (ICR) mouse at 3 mg/kg, iv; type: ADME, organism-based; parameters: dose 3 mg/kg, route intravenous; settings: in vivo
[4] = Half life in CD1 (ICR) mouse at 3 mg/kg, iv; type: ADME, organism-based; parameters: dose 3 mg/kg, route intravenous; settings: in vivo
[5] = target: T1, Aurora kinase B; assay: Inhibition of Aurora B using 1 mM ATP by HTRF assay
[6] = Volume of distribution in CD1 (ICR) mouse at 3 mg/kg, iv; type: ADME, organism-based; parameters: dose 3 mg/kg, route intravenous; settings: in vivo
[7] = target: T2, Cytochrome P450 3A4 (Homo sapiens, UniProt P08684); assay: Inhibition of CYP3A4 up to 10 uM; type: ADME
T2 sequence (P08684 whole entry): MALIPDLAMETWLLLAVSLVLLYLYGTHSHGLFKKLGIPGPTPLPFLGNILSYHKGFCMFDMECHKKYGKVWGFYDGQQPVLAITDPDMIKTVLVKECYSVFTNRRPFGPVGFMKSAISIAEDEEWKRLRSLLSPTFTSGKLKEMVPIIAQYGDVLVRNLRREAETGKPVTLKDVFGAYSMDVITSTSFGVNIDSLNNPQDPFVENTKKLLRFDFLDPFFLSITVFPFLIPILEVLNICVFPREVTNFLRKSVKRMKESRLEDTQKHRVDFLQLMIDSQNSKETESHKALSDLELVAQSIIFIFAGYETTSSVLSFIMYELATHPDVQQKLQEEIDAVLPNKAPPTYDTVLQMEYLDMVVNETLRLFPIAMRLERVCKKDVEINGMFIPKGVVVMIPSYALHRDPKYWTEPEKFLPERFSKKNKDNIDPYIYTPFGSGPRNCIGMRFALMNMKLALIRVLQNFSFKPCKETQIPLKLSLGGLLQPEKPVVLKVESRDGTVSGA

[8] = AUC in CD1 (ICR) mouse at 10 mg/kg, po; type: ADME, organism-based; parameters: dose 10 mg/kg, route oral; settings: plasma
[9] = Oral bioavailability in CD1 (ICR) mouse at 10 mg/kg; type: ADME, organism-based; settings: in vivo
[10] = target: T3, Vascular endothelial growth factor receptor 2 (Homo sapiens, UniProt P35968); assay: Inhibition of KDR using 1 mM ATP by HTRF assay
T3 sequence (P35968 whole entry): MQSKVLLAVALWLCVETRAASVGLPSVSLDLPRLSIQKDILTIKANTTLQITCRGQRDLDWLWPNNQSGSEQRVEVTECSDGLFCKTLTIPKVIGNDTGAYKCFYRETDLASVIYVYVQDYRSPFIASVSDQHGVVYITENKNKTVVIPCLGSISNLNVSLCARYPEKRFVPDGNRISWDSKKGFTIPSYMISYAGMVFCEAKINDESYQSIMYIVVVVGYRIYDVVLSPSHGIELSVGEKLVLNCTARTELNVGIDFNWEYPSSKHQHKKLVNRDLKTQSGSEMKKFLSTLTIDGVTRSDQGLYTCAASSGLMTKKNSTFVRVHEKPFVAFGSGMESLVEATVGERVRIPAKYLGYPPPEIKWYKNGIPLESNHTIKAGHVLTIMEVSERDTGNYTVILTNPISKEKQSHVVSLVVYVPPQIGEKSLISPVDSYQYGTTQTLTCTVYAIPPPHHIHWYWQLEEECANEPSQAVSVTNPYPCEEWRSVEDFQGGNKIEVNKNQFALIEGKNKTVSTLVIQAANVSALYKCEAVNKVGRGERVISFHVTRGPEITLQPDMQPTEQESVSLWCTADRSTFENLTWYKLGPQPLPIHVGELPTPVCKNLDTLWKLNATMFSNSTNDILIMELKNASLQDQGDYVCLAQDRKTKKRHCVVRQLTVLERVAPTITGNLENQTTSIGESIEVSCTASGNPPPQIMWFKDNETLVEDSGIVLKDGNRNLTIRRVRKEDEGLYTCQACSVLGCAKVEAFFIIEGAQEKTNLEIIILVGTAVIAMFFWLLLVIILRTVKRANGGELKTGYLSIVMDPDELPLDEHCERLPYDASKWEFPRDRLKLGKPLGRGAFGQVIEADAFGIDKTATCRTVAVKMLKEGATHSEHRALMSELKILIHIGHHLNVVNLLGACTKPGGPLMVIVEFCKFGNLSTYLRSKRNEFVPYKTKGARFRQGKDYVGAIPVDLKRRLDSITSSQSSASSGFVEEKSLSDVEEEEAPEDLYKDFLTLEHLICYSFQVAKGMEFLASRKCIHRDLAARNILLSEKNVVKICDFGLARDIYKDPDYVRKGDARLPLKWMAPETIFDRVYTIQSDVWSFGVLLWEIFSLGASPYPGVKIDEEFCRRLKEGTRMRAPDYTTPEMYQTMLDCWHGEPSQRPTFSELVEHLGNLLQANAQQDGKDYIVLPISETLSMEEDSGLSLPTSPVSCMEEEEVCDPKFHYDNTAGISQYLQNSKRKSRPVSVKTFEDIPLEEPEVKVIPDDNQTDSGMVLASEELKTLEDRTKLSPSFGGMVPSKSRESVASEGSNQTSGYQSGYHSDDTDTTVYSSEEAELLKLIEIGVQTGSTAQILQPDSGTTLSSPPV

[11] = target: T3, Vascular endothelial growth factor receptor 2; assay: Inhibition of human KDR phosphorylation expressed in mouse NIH3T3 cells; type: cell-based
[12] = Volume of distribution at steady state in mouse; type: ADME, organism-based; settings: in vivo, read-out: Vdss
[13] = Protein binding in rat; type: ADME, organism-based; settings: plasma, read-out: PB
[14] = species: Canis familiaris; assay: Cardiotoxicity in dog assessed as QT prolongation time at 32.1 uM plasma concentration; type: toxicity, organism-based, Canis lupus familiaris
[15] = target: Voltage-gated inwardly rectifying potassium channel KCNH2 (Homo sapiens, UniProt Q12809); assay: Inhibition of human Erg by patch clamp assay in absence of plasma protein
Chain of Voltage-gated inwardly rectifying potassium channel KCNH2 (Q12809 whole entry): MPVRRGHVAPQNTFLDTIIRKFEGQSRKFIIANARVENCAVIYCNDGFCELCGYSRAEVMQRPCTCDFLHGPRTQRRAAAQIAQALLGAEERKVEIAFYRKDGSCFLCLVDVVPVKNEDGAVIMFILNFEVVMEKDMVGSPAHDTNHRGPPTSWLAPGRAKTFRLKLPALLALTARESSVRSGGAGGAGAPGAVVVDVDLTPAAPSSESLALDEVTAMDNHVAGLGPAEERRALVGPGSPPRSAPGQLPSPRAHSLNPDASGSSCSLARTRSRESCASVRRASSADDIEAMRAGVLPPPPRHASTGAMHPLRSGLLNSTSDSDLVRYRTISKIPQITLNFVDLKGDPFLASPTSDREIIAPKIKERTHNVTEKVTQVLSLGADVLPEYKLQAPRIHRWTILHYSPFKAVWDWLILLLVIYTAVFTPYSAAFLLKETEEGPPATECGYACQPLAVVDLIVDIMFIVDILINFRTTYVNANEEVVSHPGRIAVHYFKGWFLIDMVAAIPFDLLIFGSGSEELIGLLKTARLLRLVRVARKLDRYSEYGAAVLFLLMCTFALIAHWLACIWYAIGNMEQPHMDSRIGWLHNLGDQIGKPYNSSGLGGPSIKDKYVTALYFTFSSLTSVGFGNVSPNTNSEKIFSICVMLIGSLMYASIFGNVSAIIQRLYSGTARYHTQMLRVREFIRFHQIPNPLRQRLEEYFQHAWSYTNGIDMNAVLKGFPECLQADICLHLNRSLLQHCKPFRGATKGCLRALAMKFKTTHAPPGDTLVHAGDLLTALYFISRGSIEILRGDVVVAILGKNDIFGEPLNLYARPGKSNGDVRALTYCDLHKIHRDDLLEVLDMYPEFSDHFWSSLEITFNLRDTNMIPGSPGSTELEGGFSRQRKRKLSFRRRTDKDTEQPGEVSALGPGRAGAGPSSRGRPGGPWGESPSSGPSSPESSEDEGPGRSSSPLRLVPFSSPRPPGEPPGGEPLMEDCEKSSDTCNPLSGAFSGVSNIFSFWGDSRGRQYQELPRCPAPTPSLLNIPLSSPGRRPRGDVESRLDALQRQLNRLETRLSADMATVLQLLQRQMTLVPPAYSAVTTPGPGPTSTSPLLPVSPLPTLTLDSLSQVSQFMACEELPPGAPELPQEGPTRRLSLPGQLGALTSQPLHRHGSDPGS

[16] = Half life in mouse; type: ADME, organism-based; settings: in vivo
[17] = target: T2, Cytochrome P450 3A4; assay: Inhibition of CYP3A4; type: ADME
[18] = Protein binding in dog; type: ADME, organism-based, Canis lupus familiaris; settings: plasma, read-out: PB
[19] = Plasma clearance in dog; type: ADME, organism-based, Canis lupus familiaris
[20] = Plasma clearance in rat; type: ADME, organism-based
[21] = Protein binding in mouse; type: ADME, organism-based; settings: plasma, read-out: PB
[22] = Half life in rat; type: ADME, organism-based; settings: in vivo
[23] = Aqueous solubility of the compound; type: physicochemical; settings: buffer
Summary of the method: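 Aqueous solubility was measured across the physiological pH range.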

[24] = Lipophilicity, log D of the compound at pH 7; type: physicochemical; settings: buffer
[25] = species: Canis familiaris; assay: Cardiotoxicity in dog assessed as QT prolongation time at 117 uM plasma concentration; type: toxicity, organism-based, Canis lupus familiaris
[26] = Half life in dog; type: ADME, organism-based, Canis lupus familiaris; settings: in vivo
[27] = Plasma clearance in mouse; type: ADME, organism-based
[28] = Volume of distribution at steady state in dog; type: ADME, organism-based, Canis lupus familiaris; settings: in vivo, read-out: Vdss
[29] = Volume of distribution at steady state in rat; type: ADME, organism-based; settings: in vivo, read-out: Vdss
[30] = test system: HT-1080; assay: Antitumor activity against human HT1080 cells xenografted in mouse assessed as tumor growth inhibition at 10 mg/kg, po qd; type: functional; settings: read-out: GI
[31] = test system: Mus musculus; assay: In vivo inhibition of KDR in mouse assessed as estradiol-induced uterine edema up to 30 mg/kg, po; type: functional, organism-based; parameters: dose 30 mg/kg
Summary of the method: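 Estradiol-induced uterine edema model in mice, a readout of acute in vivo KDR activity. Compound is given orally and ED50 is reported in mg/kg po. Procedure follows the cited reference.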

Row | SMILES | EC15 [2] [nM] | clearance [3] [mL/min/kg] | half-life [4] [h] | IC50 [5] [nM] | Vd [6] [L/kg] | AUC [8] [ng·h/mL] | bioavailability [9] [%] | IC50 [10] [nM] | ED50 [1] [mg/kg] | other results
1 | CC(C)Cn1cc(-c2cnc(N)c3c(-c4ccc(NC(=O)Nc5cccc(F)c5)cc4)csc23)cn1 | 355 | – | – | 177 | – | – | – | 25 | 1.1 | –
2 | Cc1ccc(NC(=O)Nc2ccc(-c3csc4c(-c5cnn(C)c5)cnc(N)c34)cc2)cc1 | 64 | – | – | 50 | – | – | – | – | 1 | –
3 | COc1ccc(NC(=O)Nc2ccc(-c3csc4c(-c5cnn(C)c5)cnc(N)c34)cc2)cc1 | 57 | 15 | 1.3 | 114 | 1.5 | 5220 | 44 | 6 | 1.3 | inhibition (INH) [7]: < 20%
4 | Cn1cc(-c2cnc(N)c3c(-c4ccc(NC(=O)Nc5ccccc5F)cc4)csc23)cn1 | < 30 | – | – | 18 | – | – | – | 3 | 1.1 | –
5 | Cn1cc(-c2cnc(N)c3c(-c4ccc(NC(=O)Nc5cccc(C(N)=O)c5)cc4)csc23)cn1 | 413 | – | – | 23 | – | – | – | 2 | > 10 | –
6 | Cc1cccc(NC(=O)Nc2ccc(-c3csc4c(-c5cc[nH]c5)cnc(N)c34)cc2)c1 | 389 | – | – | 68 | – | – | – | 4 | – | IC50 [11]: 1 nM
7 | Cn1cc(-c2cnc(N)c3c(-c4ccc(NC(=O)Nc5ccc(Cl)cc5)cc4)csc23)cn1 | 27 | – | – | 48 | – | – | – | 8 | 0.3 | –
8 | Nc1ncc(-c2cnn(CCO)c2)c2scc(-c3ccc(NC(=O)Nc4cccc(F)c4)cc3)c12 [ILORASERTIB] | 12 | 5 | 4.7 | – | 1.7 | 18600 | 47 | – | 3.2 | Vd [12]: 0.4 L/kg; fraction unbound [13]: < 0.01; Time [14]: 11 ms; IC50 [15]: 1000 nM; half-life [16]: 4 h; IC50 [17]: > 30000 nM; fraction unbound [18]: < 0.01; clearance [19]: < 5 mL/min/kg; clearance [20]: < 5 mL/min/kg; fraction unbound [21]: < 0.01; half-life [22]: 4 h; solubility [23]: < 78 µM; logD [24]: 4.5; Time [25]: 25 ms; half-life [26]: 4 h; clearance [27]: < 5 mL/min/kg; inhibition (INH) [7]: < 20%; Vd [28]: 0.4 L/kg; Vd [29]: 0.4 L/kg
9 | CCCn1cc(-c2cnc(N)c3c(-c4ccc(NC(=O)Nc5cccc(F)c5)cc4)csc23)cn1 | 4 | 16.7 | 0.8 | 31 | 1.2 | 5260 | 52 | – | 1.5 | inhibition (INH) [7]: < 20%; inhibition in vivo at 10 mg/kg [30]: > 70%
10 | Cc1cccc(NC(=O)Nc2ccc(-c3csc4ccnc(N)c34)cc2)c1 | 4140 | 66.7 | 0.3 | – | 1.7 | 450 | 18 | – | – | Activity [31]: inactive
11 | Cc1cccc(NC(=O)Nc2ccc(-c3csc4c(-c5ccoc5)cnc(N)c34)cc2)c1 | > 300 | – | – | 100 | – | – | – | 8 | – | IC50 [11]: 14 nM

The next lines start with results.

Row | EC15 [2] [nM] | clearance [3] [mL/min/kg] | half-life [4] [h] | IC50 [5] [nM] | Vd [6] [L/kg] | AUC [8] [ng·h/mL] | bioavailability [9] [%] | IC50 [10] [nM] | SMILES | ED50 [1] [mg/kg] | other results
12 | 2 | 5 | 2.9 | 1 | 1.2 | 14600 | 42 | – | C[C@@H](O)Cn1cc(-c2cnc(N)c3c(-c4ccc(NC(=O)Nc5cccc(F)c5)cc4)csc23)cn1 | 1.2 | inhibition (INH) [7]: < 20%
13 | 46 | – | – | 13 | – | – | – | – | CNC(=O)c1cnc(N)c2c(-c3ccc(NC(=O)Nc4cccc(C)c4)cc3)csc12 | – | IC50 [11]: 1 nM
14 | 1 | – | – | 5 | – | – | – | 6 | CN1CCC(n2cc(-c3cnc(N)c4c(-c5ccc(NC(=O)Nc6cccc(F)c6)cc5)csc34)cn2)C1=O (stereo unspecified) | 0.4 | –
15 | < 1 | – | – | 2 | – | – | – | 2 | Nc1ncc(-c2cnn(CCCN3CC[C@@H](O)C3)c2)c2scc(-c3ccc(NC(=O)Nc4cccc(F)c4)cc3)c12 | – | –
16 | 141 | – | – | 11 | – | – | – | – | Cc1cccc(NC(=O)Nc2ccc(-c3csc4c(C#CCN(C)C)cnc(N)c34)cc2)c1 | – | –
